The values that follow come from ChEMBL document CHEMBL3286392, “Iron chelators in photodynamic therapy revisited: synergistic effect by novel highly active thiosemicarbazones” (ACS Med Chem Lett, 2014).

Each structure is given as a SMILES string. Calls of active or inactive are those of the source. No cut-off for these calls is given here.

Data set [1] deals with HCT-116. The experiment in a line: Dark cytotoxicity against human HCT116 cells expressing wild type p53 after 96 hrs by MTT assay. To be noted: HCT-116, 96 h. Format: cell-based. In general terms: Tetrazolium dyes change colour on reduction, which living cells bring about.
For data set [2], the system named is HCT-116. The data set can be described thus: Dark cytotoxicity against p53-deficient human HCT116 cells after 96 hrs by MTT assay. To be noted: HCT-116, 96 h. Format: cell-based.
Data set [3] has as its system HCT-116. The data set can be described thus: Photocytotoxicity against human HCT116 cells expressing wild type p53 assessed as combination index incubated for 24 hrs followed by light irradiation measured after 24 hrs by MTS assay in presence of ALA. Format: functional. An outline of the steps: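 HCT 116+/+ cells were treated with TSC at a range of concentrations plus ALA held at 1 mM. PpIX was irradiated at varied light doses, with doses increased in constant ratio. CI was calculated by the Chou–Talalay method as the summed doses in the combination divided by the dose of each therapy alone giving the same cytotoxic effect.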

Data set [4] relates to HCT-116. The experiment in a line: Induction of 5-aminolevulinic acid-induced cellular PpIX formation in human HCT116 cells expressing wild type p53 at 50 uM by fluorescence plate reader analysis. Format: functional, cell-based.
Data set [5] has as its system HCT-116. The data set can be described thus: Photocytotoxicity against human HCT116 cells expressing wild type p53 incubated for 24 hrs followed by light irradiation measured after 24 hrs by MTS assay in presence of ALA and FeCl3. Format: functional, cell-based.
A further data set has as its system Raji. The data set can be described thus: Dark cytotoxicity against human Raji cells after 72 hrs by MTT assay. Format: cell-based.
Another data set relates to HeLa. The data set can be described thus: Dark cytotoxicity against human HeLa cells after 72 hrs by MTT assay. Format: cell-based.
A further data set has as its system NHDF. The experiment in a line: Dark cytotoxicity against human NHDF cells after 72 hrs by MTT assay. Format: cell-based.
For data set [6], the system named is HCT-116. The data set can be described thus: Induction of ROS generation in human HCT116 cells expressing wild type p53 at 4 uM after 24 hrs by spectrophotometry. The format is functional, cell-based.
Data set [7] is described as follows: Ratio of IC50 for p53-deficient human HCT116 cells to IC50 for human Raji cells. The format is cell-based. The conditions noted are these: hct-116.
Data set [8] concerns HCT-116. The experiment in a line: Cytotoxicity against human HCT116 cells expressing wild type p53 assessed as cell death at 50 uM. The format is cell-based. To be noted: hct-116, 50 µM.
The test system of data set [9] is HCT-116. The data set can be described thus: Induction of ROS generation in human HCT116 cells expressing wild type p53 at 1.6 nM after 24 hrs by spectrophotometry. The format is functional, cell-based.
Data set [10] is described as follows: Ratio of IC50 for human HCT116 cells expressing wild type p53 to IC50 for human NHDF cells. Format: cell-based, HCT-116. The conditions noted are these: HCT116 cells expressing wild type p53 and NHDF cells, read-out: Ratio IC50.
For data set [11], the system named is HCT-116. The experiment in a line: Induction of ROS generation in human HCT116 cells expressing wild type p53 at 8 nM after 24 hrs by spectrophotometry. Format: functional, cell-based.

By IC50 is commonly meant the concentration needed to halve the response being measured. For the compound `CC(=O)N(O)CCCCCNC(=O)CCC(=O)N(O)CCCCCNC(=O)CCC(=O)N(O)CCCCCN` [DEFEROXAMINE], the IC50 in the data set on HCT-116 [1] and in the data set with HCT-116 [2] was > 200000 nM in each case. Besides, the CI in the data set with HCT-116 [3] was found to be 1.01. In addition, in the data set with HCT-116 [4], the outcome was inactive. For the same compound, the outcome in the data set with HCT-116 [5] was Active.
Take `CCN1CCN(C(=S)N/N=C/c2ccccc2O)CC1`: the IC50 is > 20000 nM in the data set with HCT-116 [1]; > 20000 nM with HCT-116 [2]; > 10000 nM in the data set with Raji; > 20000 nM in the data set with HeLa; > 20000 nM with NHDF. In the data set with HCT-116 [3], the CI is reported as 0.95. In the data set with HCT-116 [4], the outcome was inactive. For the same compound, the result with HCT-116 [5] was Active.
As to `NC(=S)N/N=C/c1ncccc1N` [TRIAPINE], the half-maximal inhibitory concentration (IC50) in the data set on HCT-116 [1] was found to be 1230 nM. Also, the CI in the data set with HCT-116 [3] turned out to be 0.85. Moreover, the result with HCT-116 [5] and with HCT-116 [6] was Active.
As to `S=C(NN=C(c1ccccn1)c1ccccn1)N1CCN(c2ccccc2)CC1`, the IC50 with HCT-116 [1] came out at 0.81 nM; in the data set on HCT-116 [2], 0.76 nM; with Raji, 0.32 nM; with HeLa, 570 nM; with NHDF, 1.73 nM. In addition, the CI with HCT-116 [3] worked out at 0.47. For the same compound, in data set [7], the “Ratio IC50” value came out at 2.4. The Activity entry with HCT-116 [8] was “Toxic”. Also, the outcome in the data set with HCT-116 [5] and with HCT-116 [9] was Active.
With `CN(C)C(=S)N/N=C/c1c(O)ccc2cccnc12`, the IC50 with HCT-116 [1], in the data set on HCT-116 [2] and with NHDF was > 20000 nM in each case. Besides, in the data set on HCT-116 [3], the CI is 6.08. Also, the result in the data set on HCT-116 [4] was inactive. Further, the result with HCT-116 [5] was Active.
Turning to `Oc1cccc2ccc(/C=N/NC(=S)N3CCOCC3)nc12`, the IC50 in the data set on HCT-116 [1] is 3.84 nM; in the data set with HCT-116 [2], 16.8 nM; with Raji, 21.2 nM; with HeLa it was 176 nM; with NHDF, > 10000 nM. Also, the CI with HCT-116 [3] turned out to be 0.08. For the same compound, the selectivity ratio in data set [10] was 2770. Moreover, the Activity result in the data set on HCT-116 [8] is reported as “Toxic”. Further, the outcome in the data set on HCT-116 [5] and in the data set on HCT-116 [11] was Active.
